Screens deposited in PubChem BioAssay by Broad Institute.
Compounds with a hit are over-represented: about 3.6% of the library has one in this group of screens.
SR-BI uptake up = SR-BI HDL lipid transfer activation. CHO ldlA[mSR-BI] cells, DiI-HDL uptake fluorescence, 3 h; 100 = double the neutral-control signal. 320,000 tested, 0.096% active. activation, % at 12.5 µM. AID 504775;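 active = mean replicate activation of at least 60% and every replicate at or above 60%; inconclusive = mean or all-replicate condition met, but not both; inactive = mean below 60% and not all replicates reaching 60%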
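Material: SR-BI-overexpressing, LDLR-lacking CHO cells; schedule: compound exposure 3 h, 37 °C; reagent: DiI-labelled HDL at 10 µg/mL final; technique: bottom-read fluorescence, 550/595 nm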
SR-BI DiI inh = mouse SR-BI HDL lipid transfer inhibition | inhibition, % at 12.5 µM | 320,000 tested, 0.96% active | Q61009 | AID 488896 | ldlA[mSR-BI] CHO cells, DiI-HDL uptake fluorescence, 3 h;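 active = mean replicate inhibition of at least 70% and a set share of replicates each scoring 70 or more; inconclusive = meets just one of the two criteria; inactive = fails both criteria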
Target sequence (Q61009 whole entry, looked up): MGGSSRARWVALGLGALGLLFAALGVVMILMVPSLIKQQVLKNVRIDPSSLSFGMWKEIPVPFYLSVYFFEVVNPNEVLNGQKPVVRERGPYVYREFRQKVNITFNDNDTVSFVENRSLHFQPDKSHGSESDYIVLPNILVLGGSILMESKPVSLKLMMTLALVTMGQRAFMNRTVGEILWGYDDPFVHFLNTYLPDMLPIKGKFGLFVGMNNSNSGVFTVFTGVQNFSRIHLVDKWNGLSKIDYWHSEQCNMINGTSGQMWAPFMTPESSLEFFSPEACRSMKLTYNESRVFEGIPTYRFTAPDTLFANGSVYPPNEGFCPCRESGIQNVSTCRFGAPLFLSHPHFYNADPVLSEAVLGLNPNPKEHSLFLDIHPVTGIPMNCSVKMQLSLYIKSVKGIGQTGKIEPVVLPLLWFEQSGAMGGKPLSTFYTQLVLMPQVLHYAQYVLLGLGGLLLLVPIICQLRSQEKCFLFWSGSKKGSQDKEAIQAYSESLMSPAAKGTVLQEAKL
Wnt bcat act = activates Wnt/beta-catenin signaling in a reporter cell assay; activator, plate reader; AID 743398; activation, % at 9.35 µM; 300,000 tested, 1.2% active; in the data active = activation above about 30%, passing the limit was not always enough; inconclusive = no clear call, values can overlap the other calls
HSF-1 act = increases HSF-1 driven luciferase reporter signal; 300,000 tested, 1.7% active; NIH3T3-HGL HSF-1 luciferase reporter, MG132, 8 h; 100% = twice DMSO control signal; activation, % at 9 µM;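 active = mean replicate activation of at least 50% with a set share of replicates each reaching 50%; inconclusive = only one of those two conditions met; inactive = mean below 50% and too few replicates reaching it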
MITF act = increases MITF-driven TRPM1 promoter luciferase signal; AID 588334; 300,000 tested, 0.75% active; SK-MEL-5 TRPM1-promoter luciferase, 24 h; % of positive control, neutral wells = 0; activation, % at 12.5 µM;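 active = mean activation of at least 80% with every replicate also reaching 80%; inconclusive = mean reaches 80% but some replicate falls short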
Of the large screens only hits and unclear results are named; the others gave an inactive call.

CCOc1ccc(N(C(=O)c2ccccc2Cl)C2=NC(C)(C)CS2)cc1	HSF-1 act 51
O=C1CCCCCN1Cc1nnc(SCc2nc3ccccc3s2)n1-c1ccccn1	Wnt bcat act 57 (no result: MITF act)
O=C1NC[C@H](CCCCN2CCN(CCC3CCCCC3)C(=O)C2=O)N(CC2CCCCC2)C1=O	none (no result: SR-BI uptake up, SR-BI DiI inh, HSF-1 act, MITF act)
CC(C)c1ccc(N(C(=O)c2csnn2)C(C(=O)NC2CCCC2)c2ccncc2)cc1 (stereo not given)	HSF-1 act 53
O=C(N/N=C/c1ccc(O)cc1O)c1ccc(CN2C(=O)c3cccc4cccc2c34)cc1	SR-BI DiI inh 124
CCCCC(=O)Nc1ccccc1C(=O)OCC(=O)c1ccc2c(c1)OCCO2	none
Cc1ccc(-c2csc(NC(=O)c3ccc([N+](=O)[O-])o3)n2)cc1	HSF-1 act 65
O=C(Nc1nc2c(s1)CN(Cc1ccccc1)CC2)C1CCC1	MITF act 100
Cc1cccc(C)c1NC(=O)C1(C)CSCC(=O)N1CCOc1ccccc1 (stereo not given)	none (no result: SR-BI uptake up, SR-BI DiI inh, HSF-1 act, MITF act)
COc1ccc(-c2csc(NC(=O)c3cccc(N4C(=O)CCC4=O)c3)n2)cc1OC	SR-BI DiI inh 72.5 (no result: HSF-1 act)
C/C(CC(=O)Nc1ccccn1)=N\NC(=O)c1ccccc1O	SR-BI DiI inh 73
CC(C)NC(=O)Nc1ccc2c(c1)C(=O)N([C@@H](C)CO)C[C@H](C)[C@H](CN(C)S(=O)(=O)c1ccccc1)OCCCC[C@H](C)O2	none (no result: SR-BI uptake up, SR-BI DiI inh, HSF-1 act, MITF act)
CN(Cc1nnc(-c2ccc(F)cc2)o1)c1ccccc1	HSF-1 act 59.7
CS(=O)(=O)c1cc(N2CCOCC2)ccc1CNC[C@H]1O[C@@H](n2cnc3c(=O)[nH]c(N)nc32)[C@H](O)[C@@H]1O	none (no result: SR-BI uptake up, SR-BI DiI inh, HSF-1 act, MITF act)
Cc1cc(NC(=O)c2cccnc2Cl)ccc1NC(=O)c1cc2ccccc2o1	SR-BI DiI inh 77
CCCOc1ncnc2c1[nH]c1ccc(OC)cc12	Wnt bcat act 52, HSF-1 act inconclusive (no result: MITF act)
Nc1cc2c(cc1Cl)-c1ccccc1C2=NO	none (no result: HSF-1 act)
O=C(/C=C\Nc1ccc(Br)cc1)c1cccnc1	Wnt bcat act 38.3
O=C(Nc1ccccn1)C(=O)Nc1ccccn1	Wnt bcat act 39.1
COc1ccc(N=Nc2ccc(N)nc2N)cc1	Wnt bcat act 41
O=C(O)c1cccc(CN2C(=O)SC(Nc3cccc4ccccc34)C2=O)c1 (stereo not given)	Wnt bcat act 40
O=S(=O)(c1cccs1)N1CCCc2nc(-c3ccc(F)cc3)ccc21	none (no result: SR-BI uptake up, SR-BI DiI inh, HSF-1 act, MITF act)
CCc1c(C2CC2)ncn1Cc1cccc(-c2ccccc2)c1	none (no result: SR-BI uptake up, SR-BI DiI inh, HSF-1 act, MITF act)
O=C(NCc1ccccc1)C1c2ccccc2OCC(=O)N1CC(F)(F)F (stereo not given)	none (no result: SR-BI uptake up, SR-BI DiI inh, HSF-1 act, MITF act)
CC1(C)CC(=O)C(N=Nc2ccc(Br)cc2)=C(O)C1	Wnt bcat act 70 (no result: SR-BI uptake up, SR-BI DiI inh, MITF act)
Cc1cccc(-c2cc(C(=O)Nc3c(C)n(C)n(-c4ccccc4)c3=O)c3ccccc3n2)c1	none
CCCS(=O)(=O)NC(=O)C1(C)CCCN(C(=O)c2ccc3ccccc3n2)C1 (stereo not given)	none (no result: SR-BI uptake up, SR-BI DiI inh, HSF-1 act, MITF act)
CC(=O)c1ccc(-c2c(CCO)sc3ccccc23)cc1	none (no result: SR-BI uptake up, SR-BI DiI inh, HSF-1 act, MITF act)
O=C(O)c1ccc2c(c1)C(=O)N(c1ccc(C(=O)OCC(=O)c3ccccc3)cc1)C2=O	Wnt bcat act 47 (no result: MITF act)
O=C(/C=C\c1ccccc1[N+](=O)[O-])Nc1ccccc1	none
CCCCc1c(Cc2cccc(F)c2)ncn1CCc1ccccc1OC	none (no result: SR-BI uptake up, SR-BI DiI inh, HSF-1 act, MITF act)
O=C1NN(CCO)C(=S)Nc2ccccc21	none (no result: SR-BI uptake up, SR-BI DiI inh, HSF-1 act, MITF act)
O=C(Oc1ccc[nH]c1=O)C1CC1	none (no result: SR-BI uptake up, SR-BI DiI inh, HSF-1 act, MITF act)
Cc1ccc(SCC(=O)Nc2ccc(N3CCN(c4ccccc4)CC3)c(F)c2)cc1	none (no result: Wnt bcat act, MITF act)
COC(=O)C1=C(C)N(Cc2cccc(C(F)(F)F)c2)C(=NCC2CC2)NC1c1ccccc1C(F)(F)F (stereo not given)	none (no result: SR-BI uptake up, SR-BI DiI inh, HSF-1 act, MITF act)
CC(C)c1ccc(/C=C(\NC(=O)c2ccccc2)C(=O)NCCCn2ccnc2)cc1	HSF-1 act 59
CC(=O)NC(=S)Nc1ccc(NC(=O)c2cccs2)cc1	none (no result: Wnt bcat act)
Cc1cccc(C(O)c2ncc(-c3cccc(C(F)(F)F)c3)[nH]2)c1C (stereo not given)	none (no result: SR-BI uptake up, SR-BI DiI inh, HSF-1 act, MITF act)
CC12CCC(C(=O)Nc3nccs3)(OC1=O)C2(C)C (stereo not given)	none (no result: MITF act)
CCC(C)NC(=O)c1cc2c(=O)n3ccccc3nc2s1 (stereo not given)	none
COc1ccc(OC)c(NC(=O)c2cc(-c3cc(C)ccc3O)n[nH]2)c1	SR-BI DiI inh 76
CN(C)c1ccc(C2CC(=O)OC3=C2C(=O)CC(C)(C)C3)cc1 (stereo not given)	SR-BI uptake up 68
Cc1cnc(NC(=O)c2nn(C)cc2[N+](=O)[O-])s1	HSF-1 act 150
CCC(=O)NCCc1nc2cc(NC(=O)c3ccc(F)cc3)ccc2n1C	MITF act 93
Cc1onc(-c2ccccc2Cl)c1C(=O)Nc1sc2c(c1C(N)=O)CCC(C)C2 (stereo not given)	SR-BI DiI inh 73
COc1ccccc1N1C(=O)S/C(=C\c2cc(C)n(C)c2C)C1=O	HSF-1 act 53.5
CCNC(=O)C1(C)CCN(C(=O)c2ccc3ccccc3c2)C1 (stereo not given)	none (no result: SR-BI uptake up, SR-BI DiI inh, HSF-1 act, MITF act)
O=C(c1cc(-c2cccc(Cl)c2)on1)N1CCOCC1	MITF act 101
Cc1nn(-c2ccccc2)c(N2CCCC2)c1/C=N/NC(=O)c1cccc(S(=O)(=O)Nc2ccc(Cl)cc2)c1	SR-BI DiI inh 77.0
CC(C)c1ccc(NC(=O)c2ccccc2NC(=O)C2CC=CCC2C(=O)O)cc1 (stereo not given)	none (no result: HSF-1 act)
CCn1c(SCC(=O)NCc2ccc3c(c2)OCO3)nc2c(c1=O)SCC2	Wnt bcat act 30.7
Cc1ccn2c(C(=O)c3ccc(Cl)cc3)cnc2c1	Wnt bcat act 42.9, MITF act inconclusive
Cc1cccc(N2CCN(C(=O)CSCc3c(C)noc3C)CC2)c1C	HSF-1 act 54 (no result: Wnt bcat act)
Cc1nc2ccccn2c1C(=O)NCc1ccc2c(c1)OCO2	none (no result: Wnt bcat act)
Oc1ccc(O)c(Cc2nc3ccccc3s2)c1	HSF-1 act 69.2
CCCCN(CCCC)Cc1ccc(C(=O)NN)o1	Wnt bcat act 55
COc1ccc(-c2cc(C(=O)Nc3cc(C)ccc3O)no2)cc1	HSF-1 act 68
COCC(=O)Oc1cc(-c2ccc(C)cc2C)c(OC(=O)COC)c(-c2ccc(C)cc2C)c1	none (no result: SR-BI uptake up, SR-BI DiI inh, HSF-1 act, MITF act)
COc1ccc(C(c2c(C)n(C)n(-c3ccccc3)c2=O)c2c(C)n(C)n(-c3ccccc3)c2=O)cc1OC	none
COc1cccc(NC(=O)c2cnc(NS(=O)(=O)c3ccccc3)nc2)c1	none (no result: SR-BI uptake up, SR-BI DiI inh, HSF-1 act, MITF act)
O=C(NNC(=O)c1ccccc1O)c1ccc(NS(=O)(=O)c2ccc(F)c(F)c2)cc1	SR-BI DiI inh 85
O=C(Cc1ccc(NC(=O)C2CCN(C(=O)C3CCCC3)CC2)cc1)Nc1cccc(C(=O)N2CCCCC2)c1	none (no result: HSF-1 act)
COc1ccc(-n2nnnc2C(c2cccc(OC)c2OC)N2CCN(C/C=C/c3ccccc3)CC2)cc1 (stereo not given)	none (no result: SR-BI uptake up, SR-BI DiI inh, HSF-1 act, MITF act)
O=C(N/N=C/c1ccc[nH]1)c1cc(-c2ccc(Cl)cc2)nc2ccccc12	SR-BI DiI inh 93
COc1ccc(-c2nc3nc(C)cc(C)n3n2)cc1	Wnt bcat act 33
